Source: PubChem BioAssay
Results filed as inconclusive are left out.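 How the source made its calls, unless noted: active means cell viability at or below a set limit in both duplicate runs, the limit being the all-compound median minus 4 SD (cut at about 23% in these data, passing the limit was not always enough); inconclusive means no clear call, values can overlap the other calls; inactive means the rest.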

How the values were obtained:
[1] = S. cerevisiae growth inhibition in permissive medium (OD615), pilot counter-assay for S. cerevisiae lifespan shortening project, permissive growth control (AID 705;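 active means growth inhibition above 25% in both replicates, a cutoff set 3 SD above the mean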); conditions: OD615, 24 h, at 10 µM, hits give high values
How it was run: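 System: S. cerevisiae with engineered DeaD lifespan system. Medium: SC raffinose/galactose permissive medium. Doses: single compound dose of 10 µM, 0.25% DMSO final. Schedule: 24 h exposure, 30 °C. Measured by: OD615 turbidity read. Read-out: growth inhibition.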

[2] = S. cerevisiae growth inhibition in restrictive medium, OD615, pilot screen, restrictive growth control, yeast lifespan reduction project (AID 706;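 active means growth inhibition above a set limit, 3 SD over mean compound inhibition, in both replicates, cut at about 43% in these data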;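 further: modified DeaD lifespan yeast strain shifted to restrictive glucose medium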); conditions: OD615, 48 h, at 10 µM, hits give high values
How it was run: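 Assay system – genetically modified Saccharomyces cerevisiae, DeaD replicative lifespan assay strain · Medium – CSMM-D glucose medium · Doses – 10 µM compound, 0.25% DMSO · Times – 4 h pre-incubation, 48 h exposure at 30 °C · Signal – optical density at 615 nm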

[3] = doxorubicin toxicity protection in MRP-1 cells – H69AR cells, CellTiter-Glo, duplicate, MRP-1 activator project, pilot screen (AID 807;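 active means viability increase at or above a cutoff of the median across tested compounds plus 3 SD, cut at about 8.5% in these data, passing the limit was not always enough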;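 further: compound pretreatment 18-22 h then 72 h combined with doxorubicin; 0% = doxorubicin alone and 100% = vehicle without doxorubicin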); conditions: H69AR viability with doxorubicin, CellTiter-Glo luminescence; at 10 µM; hits give high values
[4] = viability of HCT116 without oncogenic beta-catenin – human colon tumor cells, pilot screen (AID 823); conditions: HCT116 beta-catenin knockout viability, CellTiter-Glo, 60 h; at 10 µM; hits give low values;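 further: 0% = wells killed by 20 µM Hyamine and 100% = untreated DMSO cell wells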
[5] = viability of PTEN-null HCT116 cells – cell-based, HCT116 clonal line, CellTiter-Glo, pilot screen (AID 824;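 active means viability at or below 27.92% in each of two runs, the all-compound median minus 4 SD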;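 further: 0% = 20 µM Hyamine control and 100% = vehicle cell control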); conditions: HCT116 PTEN-deleted viability, 60 h, at 10 µM, hits give low values
[6] = RAM pathway blockade in budding yeast – dse1pr::URA3 reporter, 5-FOA selection, pilot screen (AID 869;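 active means inhibition over a set limit, the all-compound mean plus 3 SD, in both replicate runs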;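 further: 0% = DMSO wells with no growth and 100% = 10 µM 1-NA-PP1 with full growth; RAM network block rescues cells from 5-FOA so hits raise OD615 growth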); conditions: S. cerevisiae dse1pr::URA3 5-FOA growth, OD615, 2 d; at 10 µM; hits give high values; strain carries analog-sensitive mutant Cbk1 kinase
[7] = RAM signaling pathway blockade in yeast – S. cerevisiae, Pdr1DBD-CYC8 efflux-inhibited sensitized strain, primary screen (AID 1298;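 active means RAM network inhibition above 8.4% in each of two replicates, 3 SD over the compound average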;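 further: 0% = DMSO untreated cells without growth and 100% = 10 µM 1-NA-PP1 full growth; higher means more yeast growth rescued from 5-FOA killing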); conditions: S. cerevisiae cbk1-as DSE1-URA3 strain, 5-FOA growth OD615, 2 d; at 50 µM; hits give high values

O=C(CCNS(=O)(=O)c1cccc2nonc12)NCCc1ccc(Cl)cc1
inactive: growth inhibition [1] -2.56% | growth inhibition [2] -9.13% | viability increase [3] 5.07% | viability [4] 90% | viability [5] 101% | inhibition [6] -0.08% | RAM network inhibition [7] 3%

Nc1nc(SCc2ccc(Cl)cc2)ns1
inactive: growth inhibition [1] 10.4% | growth inhibition [2] 7.05% | viability increase [3] 1.03% | viability [4] 98.4% | viability [5] 89.2% | inhibition [6] 0.695% | RAM network inhibition [7] 0.78%

CCOc1ccc(C2CC(=O)NC(SCC(=O)OC)=C2C#N)cc1 (configuration not stated)
inactive: growth inhibition [1] 3.64% | growth inhibition [2] 6.22% | viability increase [3] 2.65% | viability [4] 102% | viability [5] 105% | inhibition [6] 1.87% | RAM network inhibition [7] 1.2%

CCOC(=O)N1CCC(N2CC34C=CC(O3)C(C(=O)Nc3ccc(C(C)C)cc3)C4C2=O)CC1 (configuration not stated)
inactive: growth inhibition [1] 2.48% | growth inhibition [2] -7.2% | viability increase [3] 3.15% | viability [4] 102% | viability [5] 99.6% | inhibition [6] 0.27% | RAM network inhibition [7] -0.37%

CCCCCn1c(CNC(=O)CCC)nc2ccccc21
inactive: growth inhibition [1] -7.29% | growth inhibition [2] -2.36% | viability increase [3] -2.97% | viability [4] 101% | viability [5] 96.4% | inhibition [6] 2.5% | RAM network inhibition [7] 0.64%

CCC(=O)N1CCc2cc(Br)cc(S(=O)(=O)NCCN3CCOCC3)c21
inactive: growth inhibition [1] -4.99% | growth inhibition [2] -8.08% | viability increase [3] 0.03% | viability [4] 101% | viability [5] 98.4% | inhibition [6] 1.71% | RAM network inhibition [7] 1.49%

Cc1cccc(-n2ncc3c(Nc4ccc(F)cc4)ncnc32)c1
inactive: growth inhibition [1] -11.3% | growth inhibition [2] -5.18% | viability increase [3] 2.21% | viability [4] 106% | viability [5] 95.4% | inhibition [6] 3.18% | RAM network inhibition [7] 1.56%

Cn1c(Cn2c(=O)sc3ccccc32)nnc1SCC(=O)Nc1ccc(Cl)cc1
inactive: growth inhibition [1] -9.07% | growth inhibition [2] -17.2% | viability increase [3] -3.25% | viability [4] 98.6% | viability [5] 89% | inhibition [6] 3.06% | RAM network inhibition [7] 5.32%

O=C1CCCc2sccc2N1
inactive: growth inhibition [1] -6.83% | growth inhibition [2] -3.71% | viability increase [3] -1.57% | viability [4] 106% | viability [5] 96.9% | inhibition [6] 0.26% | RAM network inhibition [7] 2.15%

CCC(C)NC(=O)Cn1cc2c(n1)CCC(C)C2 (configuration not stated)
inactive: growth inhibition [1] -6.78% | growth inhibition [2] 6.43% | viability increase [3] -1.54% | viability [4] 103% | viability [5] 97.3% | inhibition [6] 0.14% | RAM network inhibition [7] 0.42%

CCOC(=O)CN1C(=O)C(O)(CC(=O)c2ccccn2)c2ccccc21 (configuration not stated)
inactive: growth inhibition [1] -10.3% | growth inhibition [2] 3.35% | viability increase [3] -4.5% | viability [4] 82.8% | viability [5] 92% | inhibition [6] 1.31% | RAM network inhibition [7] 1.78%

CCOC(=O)C1CCN(C(=O)CN(c2cccc(OC)c2)S(=O)(=O)c2ccccc2)CC1
inactive: growth inhibition [1] -4.73% | growth inhibition [2] -0.62% | viability increase [3] -3.2% | viability [4] 92.9% | viability [5] 87.2% | inhibition [6] -0.74% | RAM network inhibition [7] 1.79%

O=C(c1ccco1)N1CCN(c2ncccn2)CC1
inactive: growth inhibition [1] -12.9% | growth inhibition [2] -5.72% | viability increase [3] -1.88% | viability [4] 98.9% | viability [5] 96.3% | inhibition [6] 2.97% | RAM network inhibition [7] -0.22%

COc1ccc(NS(=O)(=O)c2ccc(OC)c(OC)c2)cc1OC
inactive: growth inhibition [1] -7.13% | growth inhibition [2] 4.59% | viability increase [3] 0.52% | viability [4] 92% | viability [5] 90.7% | inhibition [6] 0.335% | RAM network inhibition [7] 0%

Cc1ccccc1-c1nnc(-c2ccccc2)o1
inactive: growth inhibition [1] -0.03% | growth inhibition [2] -4.75% | viability increase [3] -4.15% | viability [4] 80.9% | viability [5] 83.1% | inhibition [6] 1.82% | RAM network inhibition [7] 0.2%

Cc1ccc(-n2c(=O)[nH]cc(C(=O)Nc3ccc4c(c3)OCO4)c2=O)cc1C
inactive: growth inhibition [1] -15.8% | growth inhibition [2] -15% | viability increase [3] 0.27% | viability [4] 107% | viability [5] 94.8% | inhibition [6] 1.78% | RAM network inhibition [7] 3.26%

CC(=O)C1=C(O)C(=O)N(c2nnn(C)n2)C1c1cccs1 (configuration not stated)
inactive: growth inhibition [1] -9.56% | growth inhibition [2] -6.22% | viability increase [3] -1.76% | viability [4] 107% | viability [5] 95.8% | inhibition [6] 2.02% | RAM network inhibition [7] 0.72%

COc1ccc2c(c1)CC(C1(O)C(=O)N(C)c3ccccc31)C2=O (configuration not stated)
inactive: growth inhibition [1] 2.02% | growth inhibition [2] -8.81% | viability increase [3] -3.79% | viability [4] 94% | viability [5] 93.3% | inhibition [6] 0.845% | RAM network inhibition [7] 2.96%

COc1ccc(-n2c(Cn3c(=O)sc4ccccc43)nnc2SCC(=O)N2CCOCC2)cc1
inactive: growth inhibition [1] -0.33% | growth inhibition [2] 7.95% | viability increase [3] 0.3% | viability [4] 102% | viability [5] 97% | inhibition [6] 0.235% | RAM network inhibition [7] 1.66%

CCN(CCN(C)C)C(=O)Cn1ncc2c1-c1cc(C)ccc1OC2
inactive: growth inhibition [1] -11% | growth inhibition [2] -0.185% | viability increase [3] -0.91% | viability [4] 94.8% | viability [5] 102% | inhibition [6] 2.43% | RAM network inhibition [7] 2.3%

CC(Oc1ccc(Cl)cc1Cl)C(=O)NCCCN(C)C (configuration not stated)
inactive: growth inhibition [1] -0.77% | growth inhibition [2] 4.78% | viability increase [3] -2.25% | viability [4] 99.6% | viability [5] 100% | inhibition [6] 1.79% | RAM network inhibition [7] 0.78%

COc1ccc(CNC(=O)c2cnn3c(C(F)F)cc(C)nc23)cc1OC
inactive: growth inhibition [1] -6.09% | growth inhibition [2] 9.23% | viability increase [3] 0.02% | viability [4] 92.3% | viability [5] 86.2% | inhibition [6] 1.99% | RAM network inhibition [7] 2.31%

COc1ccc(-n2c(=O)c3ccccc3n(CC(=O)NC3CCCC3)c2=O)c(OC)c1
inactive: growth inhibition [1] -4.38% | growth inhibition [2] -22% | viability increase [3] -0.98% | viability [4] 98.2% | viability [5] 96.2% | inhibition [6] 2.04% | RAM network inhibition [7] 3.21%

COc1cccc(C2CC(c3ccccc3)Nc3nc(N)nn32)c1 (configuration not stated)
inactive: growth inhibition [1] -2.81% | growth inhibition [2] 7.94% | viability increase [3] 0.44% | viability [4] 94.9% | viability [5] 93.5% | inhibition [6] 1.83% | RAM network inhibition [7] 3.16%

Cn1c(=O)n(C)c2cc(S(=O)(=O)O)ccc21
inactive: growth inhibition [1] 5.19% | growth inhibition [2] 4.85% | viability increase [3] -1.08% | viability [4] 97% | viability [5] 95% | inhibition [6] 1.38% | RAM network inhibition [7] 0.76%

O=C1CCCCC(=O)N(c2ccccc2)c2ccccc21
inactive: growth inhibition [1] -9.64% | growth inhibition [2] -15% | viability increase [3] -3.3% | viability [4] 95.9% | viability [5] 95.6% | inhibition [6] 1.74% | RAM network inhibition [7] 5.34%

CCSCCOC(=O)C1=C(C)NC(=O)NC1c1ccccc1 (configuration not stated)
inactive: growth inhibition [1] -4.77% | growth inhibition [2] -1.22% | viability increase [3] 0.68% | viability [4] 105% | viability [5] 98.1% | inhibition [6] 1.47% | RAM network inhibition [7] 0.3%

CCCN1C(=O)c2cc(C(=O)NCCc3cccc(C)c3)ccc2C1O (configuration not stated)
inactive: growth inhibition [1] -2.76% | growth inhibition [2] 1.97% | viability increase [3] -3.1% | viability [4] 104% | viability [5] 104% | inhibition [6] 0.08% | RAM network inhibition [7] 1.65%

COc1ccc(C2C3=C(Nc4ncnn42)c2ccccc2CCC3)cc1 (configuration not stated)
inactive: growth inhibition [1] -12.5% | growth inhibition [2] -17.7% | viability increase [3] -1.45% | viability [4] 91.7% | viability [5] 89.1% | inhibition [6] 1.9% | RAM network inhibition [7] 3.32%

CCOC(=O)c1sc(NCCNc2nc(C)c(C(=O)OCC)s2)nc1C
inactive: growth inhibition [1] 2.36% | growth inhibition [2] -21.8% | viability increase [3] -3.12% | viability [4] 94.1% | viability [5] 89% | inhibition [6] 0.595% | RAM network inhibition [7] 5.86%

COc1ccc(NC(=O)Nc2ccc3c(c2)N(C)C(=O)CS3)cc1OC
inactive: growth inhibition [1] -18.9% | growth inhibition [2] -18.2% | viability increase [3] -4.94% | viability [4] 88% | viability [5] 75.9% | inhibition [6] 2.05% | RAM network inhibition [7] 5.75%

O=C1CN(C(=O)CN2CCOCC2)C(c2ccccc2)c2cc(Br)ccc2N1 (configuration not stated)
inactive: growth inhibition [1] -9.19% | growth inhibition [2] -11.4% | viability increase [3] -3.48% | viability [4] 96.4% | viability [5] 92.8% | inhibition [6] 0.785% | RAM network inhibition [7] 1.01%

CCOC(=O)c1ccc(NC(=O)CSc2nc3c(c(=O)n2C)SC(C)C3)cc1 (configuration not stated)
inactive: growth inhibition [1] 1.02% | growth inhibition [2] 7.47% | viability increase [3] -2.01% | viability [4] 72.9% | viability [5] 74.3% | inhibition [6] 0.975% | RAM network inhibition [7] 3.08%

COc1ccc(Cc2nnc(-c3cccc(C)c3)o2)cc1OC
inactive: growth inhibition [1] -11.4% | growth inhibition [2] 2.94% | viability increase [3] 1.15% | viability [4] 95.4% | viability [5] 84.4% | inhibition [6] 1.84% | RAM network inhibition [7] 7.99%

CC1CCN(S(=O)(=O)N2CCC(C(=O)N3CCC(N(C)CC4CCCO4)CC3)CC2)CC1 (configuration not stated)
inactive: growth inhibition [1] -0.85% | growth inhibition [2] -5.09% | viability increase [3] -1.16% | viability [4] 90.6% | viability [5] 95.3% | inhibition [6] 2.09% | RAM network inhibition [7] 0.73%

CCOC(=O)c1ccc(N2CSC3=C(C#N)C(c4cccs4)CC(=O)N3C2)cc1 (configuration not stated)
inactive: growth inhibition [1] 6.68% | growth inhibition [2] 28.2% | viability increase [3] -1.48% | viability [4] 103% | viability [5] 85.3% | inhibition [6] 1.52% | RAM network inhibition [7] 2.37%
